High-throughput results: PubChem, several laboratories
A selection: hits, their analogues and other compounds. The true share with any hit is near 5.2%.
ALR inh = inhibitors of human sulfhydryl oxidase ALR. hit rate 3.8% among 290,000. inhibition, % (concentration not given with the values). purified ALR, DTT oxidation, H2O2 HRP-luminol luminescence. AID 485317. P55789;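 active = mean replicate inhibition above about 79%, with every replicate also reaching it, limit read from the data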
Target sequence (P55789 whole entry, looked up): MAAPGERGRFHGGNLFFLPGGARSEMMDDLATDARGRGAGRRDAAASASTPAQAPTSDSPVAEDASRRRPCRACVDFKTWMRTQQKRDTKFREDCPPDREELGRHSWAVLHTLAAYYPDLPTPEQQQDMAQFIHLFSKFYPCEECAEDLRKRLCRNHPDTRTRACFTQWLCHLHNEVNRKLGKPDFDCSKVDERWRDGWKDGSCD
EBNA-1 inhibitor = blocks EBNA-1 binding to DNA; EBNA-1 DNA binding, fluorescence polarization; inhibition, % at 14.8 µM; hit rate 0.34% among 300,000; AID 1950; in the data active = inhibition above about 28%
M18AAP inhibitor = blocks P. falciparum M18 aspartyl aminopeptidase. hit rate 1.2% among 290,000. inhibition, % at 7.35 µM. recombinant PfM18AAP, H-Glu-NHMec fluorogenic cleavage;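 active = inhibition above the campaign mean inhibition over all tested compounds plus 3 SD, cut at about 28% in these data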;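 note: 0% = plate median of test compound wells and 100% = 2 mM ZnCl2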
ZTA DNA inh = counter-screen for EBNA-1 inhibitors: inhibitors of Epstein-Barr virus ZTA | P03206 | ZTA-DNA binding, fluorescence polarization | inhibition, % at 11 µM | hit rate 0.15% among 320,000 | AID 2234; in the data active = inhibition above about 33%
Target sequence (P03206 whole entry, looked up): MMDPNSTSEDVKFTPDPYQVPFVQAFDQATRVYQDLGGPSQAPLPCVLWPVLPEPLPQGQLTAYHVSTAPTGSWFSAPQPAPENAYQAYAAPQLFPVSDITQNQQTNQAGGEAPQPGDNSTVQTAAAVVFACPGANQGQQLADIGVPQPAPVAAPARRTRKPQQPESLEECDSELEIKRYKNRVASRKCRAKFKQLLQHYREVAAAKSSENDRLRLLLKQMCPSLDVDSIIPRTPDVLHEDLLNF
NS3 helicase inh = blocks Hepatitis C virus NS3 helicase unwinding | NS3 helicase DNA unwinding, Cy5 molecular beacon fluorescence | inhibition, % at 10.9 µM | hit rate 0.56% among 290,000 | AID 1800;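 active = inhibition above the mean of all tested compounds plus 3 SD, set per campaign, cut at about 35% in these data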;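 note: 0% = DMSO wells and 100% = thioflavine S control wells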
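Control set: DMSO versus 110 µM thioflavine S; Material: NS3 helicase fragment of HCV; Measured by: Cy5 fluorescence at 0 and 60 min, beacon hairpin quenching; Read-out basis: percent inhibition from t60/t0 fluorescence ratio; Times: reaction time 60 min, 25 °C; Repeats: single replicate; Compound dosing: single dose, 10.9 µM nominal final, DMSO 0.8% final.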
HCV core dimer = HCV core protein dimerization inhibition | TR-FRET GST/Flag-core106 dimerization, 1536-well | inhibition, % at 5 µM | hit rate 0.33% among 300,000;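 active = inhibition above the mean of all tested compounds plus 3 SD, set per screening campaign, cut at about 45% in these data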
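Assay system: Tagged HCV core106 pair (GST and Flag) | Buffer or medium: KF-containing HEPES buffer, pH 7.45, DTT, CHAPS, BSA | Also added: Eu donor and XL665 acceptor anti-tag antibodies | Dosing: One concentration, 5 µM, in 0.5% DMSO | Timing: 4 h at 22.5 °C | Technique: TR-FRET 671 and 617 nm emission | Repeats: Singlicate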
EBNA-1 confirm = EBNA-1 (EBV) inhibition, confirmation; shares compounds with EBNA-1 inhibitor; hit rate 35% among 830; inhibition, % at 14.8 µM; AID 2292; Recombinant EBNA-1 DBD, Cy5-DNA fluorescence polarization;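 active = mean inhibition across replicates above a set limit taken from the earlier primary screen, cut at about 28% in these data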;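 note: plate controls were EBNA-1 protein with DMSO for no effect and wells lacking EBNA-1 for full effect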
ZTA counter trip = blocks Epstein-Barr virus ZTA in triplicate, EBNA-1 counter-screen | shares compounds with EBNA-1 inhibitor | 830 tested, under 10 active | AID 2328 | Zta-ZRE DNA binding, Cy5 fluorescence polarization | inhibition, % at 11.1 µM;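 active = mean inhibition over triplicates above a set limit taken from the primary EBNA-1 screen, cut at about 37% in these data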;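 note: purified full length Zta protein with Cy5 labeled ZRE DNA probe; 0% = Zta with DMSO and 100% = wells lacking Zta protein; inhibitors lower polarization by freeing the labeled DNA probe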
* hit, by the source's call; . = no result given; + = active, no number.

SMILES	ALR inh	EBNA-1 inhibitor	M18AAP inhibitor	ZTA DNA inh	NS3 helicase inh	HCV core dimer	EBNA-1 confirm	ZTA counter trip
Cc1ccc(N2C(=O)[C@@H]3[C@H](C2=O)[C@H]2C=CC=NN2[C@@H]3C(=O)Nc2ccccc2)cc1	1	10	12	5	16	10	.	.
COc1cccc(CN2CCSCC2)c1	-8	2	-3	-11	6	-2	.	.
O=C(CSc1nc2ccccc2c(=O)n1-c1ccccc1)N1CCc2ccccc21	-6	41*	-15	13	1	27	38*	0
O=c1c2cc(N3CCOCC3)ccc2[nH]c(=S)n1Cc1cccc(Cl)c1	.	30*	5	1	7	11	7	7
CN1CCN(C(CNC(=O)C(=O)Nc2ccc3c(c2)OCCO3)c2ccc(F)cc2)CC1 (centres undefined)	-4	0	.	-15	.	-1	.	.
CCCCCc1c(C)[nH]c2nc3ccccc3n2c1=O	-4	-7	-14	5	-7	-3	.	.
O=C(CN1CCOCC1)N1c2ccccc2Sc2ccccc21	4	-6	5	0	2	0	.	.
COc1ccc(Cn2cccc(NC(=O)Nc3cccc(C#N)c3)c2=O)cc1	-13	106*	-2	24	-9	9	117*	1
O=C(Nc1ccc2oc(-c3cccnc3)nc2c1)c1ccc2c(c1)OCCO2	0	41*	-3	4	-1	21	0	13
COc1ccccc1CN1C(=O)[C@@H]2C(CC(N)=O)NC3(C(=O)Nc4c3ccc(Cl)c4C)[C@@H]2C1=O (some centres undefined)	-8	28*	-21	8	5	0	49*	-7
Cc1cc(C(=O)CN2C(=O)NC3(CCCc4sccc43)C2=O)c(C)n1-c1ccc(Cl)cc1 (centres undefined)	-4	34*	5	-4	-3	28	17	-11
COc1ccc(C(=O)/C=C/c2ccccc2)c(OC)c1	52	-6	4	-4	-14	-7	.	.
COc1ccc(C(=O)COC(=O)c2ccc(NC(=O)c3ccccc3)cc2)cc1	-12	29*	2	13	-5	13	-9	7
O=C(CCCCCn1c(=S)[nH]c2ccccc2c1=O)NCc1ccc2c(c1)OCO2	-2	32*	0	5	1	-1	14	-3
COC(=O)C1=C(CSc2nc3ccccc3s2)NC(=O)NC1c1ccc(F)cc1 (centres undefined)	37	42*	-9	-3	-7	9	16	2
CC(Oc1ccc2c(c1)oc(=O)c1ccccc12)C(=O)NC(Cc1c[nH]c2ccc(O)cc12)C(=O)O (centres undefined)	.	7	5	-6	15	-3	.	.
FC(F)(F)c1cnc(-c2cnc3c(-c4ccc(Cl)cc4)cnn3c2)c(Cl)c1	-1	0	1	14	-3	3	.	.
Cc1ccc(S(=O)(=O)N2CCC3(CC2)OCCO3)cc1	0	12	1	16	1	6	.	.
Cc1cc(C(=O)NCC(c2ccco2)N(C)C)ccc1[N+](=O)[O-] (centres undefined)	-2	1	2	-2	-6	4	.	.
CCOC(=O)Cn1cnc2c(cnn2-c2ccc(OC)cc2)c1=O	-16	5	2	-2	-2	6	.	.
C=CCOc1ccc(/C(O)=C2/C(=O)C(=O)N(CCN3CCOCC3)C2c2ccc(C)cc2)cc1 (centres undefined)	.	-5	3	-6	20	-2	.	.
O=C(CSc1nc2ccccc2s1)Nc1nccs1	-9	65*	2	1	-5	1	11	-1
O=C(CSc1ncccc1-c1nc2ccccc2[nH]1)N1CCc2ccccc21	-1	32*	-2	-7	4	0	9	4
Cc1ccc(S(=O)(=O)N2CCOCC2)cc1NS(=O)(=O)c1ccc(F)c(F)c1	-5	.	.	7	.	.	.	.
Cc1cc(C)n(/N=C/c2c[nH]c3ccccc23)c(=O)c1C#N	-7	28*	-9	-1	5	0	14	-7
SMILES	ALR inh	EBNA-1 inhibitor	M18AAP inhibitor	ZTA DNA inh	NS3 helicase inh	HCV core dimer	EBNA-1 confirm	ZTA counter trip
COc1ccc(C/C(N)=N/OC(=O)CCc2ccccc2)cc1	.	-8	0	-3	-10	-5	.	.
Cc1nn2c(=O)cc(COC(=O)c3c(F)cccc3Cl)nc2s1	.	.	.	-3	.	.	.	.
N#Cc1ccccc1NC(=O)COc1ccccc1C(=O)Nc1ccccc1	-1	.	.	.	.	.	.	.
O=C(Nc1ccc2c(c1)CCC2)c1cc(=O)[nH]c2ccccc12	-4	51*	-16	11	8	1	29*	-16
Nc1nc(SCc2ccccc2Cl)nc2nc3c(cc12)CCCC3	-2	2	-3	-6	1	6	.	.
C=CCn1c(=NC(=O)C2COc3ccccc3O2)sc2cc(S(N)(=O)=O)ccc21 (centres undefined)	-1	31*	7	8	6	7	11	-10
Cc1cc(C)cc(NC(=O)Cn2c(-c3ccccc3Cl)nc3ccccc32)c1	-1	60*	-1	1	13	0	-10	-9
Cc1cccc(NS(=O)(=O)c2ccc(C(=O)N3CCCCCC3)cc2)c1C	.	0	.	3	.	0	.	.
CCn1c(O)c(/C=C2\C=Nc3ccccc32)sc1=O	-11	28*	4	-7	-10	-17	14	9
CCOc1ccc(NC(=O)CC(=O)Nc2ccc(OCC)cc2)cc1	.	42*	-5	0	-14	2	4	-4
COc1cccc(Cn2c(=S)[nH]c3ccc(N4CCOCC4)cc3c2=O)c1	8	29*	10	-4	8	2	8	-11
Cc1cc(Cl)ccc1OCC(=O)NC(=S)Nc1ccccc1N1CCOCC1	14	44*	-13	14	1	8	38*	8
C=CCNC(=S)NNC(=O)c1ccccc1	25	77*	19	4	-1	0	-3	7
COc1ccccc1NC(=O)c1c(N=Cc2c(O)ccc3ccccc23)cnn1C	-24	39*	2	8	-12	-4	9	2
COc1ccc(NC(=O)CSc2nnc(Cc3ccccc3)c(=O)n2N)c(OC)c1	0	-4	.	-10	.	1	.	.
COC(=O)c1cn(NC(=O)Cc2ccc(Cl)c(Cl)c2)c(=O)c2ccccc12	-17	44*	-6	-4	17	1	25	-8
COC(=O)C(C(=O)OC)c1ccc(NC(=O)c2cccc(Cl)c2)cc1	-2	60*	-1	-3	9	2	49*	0
O=C(N/N=C/c1coc2ccccc2c1=O)c1cn(-c2ccccc2)nc1-c1ccc(F)cc1	-1	10	1	5	11	-1	.	.
